Source: PubChem BioAssay (several laboratories)
Sampled rows, rich in hits. Any-hit rate of the full collection: about 4.9%.
NF-kB neuron act: NF-kB expression increase, human neuronal cells; AID 1239; fold change at 12.5 µM; NF-kB reporter expression; active compounds read high; 190,000 compounds, 1.6% hits; in the data active = fold change above about 3.3
STAT1 blocker: reduces IFN-gamma driven STAT1 reporter signal. NIH 3T3 STAT1-luciferase reporter, luminescence. inhibition, % at 5.5 µM. 200,000 compounds, 0.35% hits. AID 920;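 active = inhibition above a set limit, the mean inhibition across all tested compounds plus 3 SD, cut at about 34% in these data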;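 note: 0% = IFN-gamma with DMSO and 100% = IFN-gamma with 300 µM nifuroxazide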
STAT3 activator: activators of IL-6 induced STAT3 signaling; U3A cells, IL-6 STAT3-luciferase reporter, luminescence; 100% = signal with IL-6 EC80 alone; AID 871; activation (% of control), % at 5.6 µM; 190,000 compounds, 0.91% hits;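 active = activation above the screen-wide mean of compound activation plus 3 SD, cut at about 130% in these data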;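 note: 0% = background luminescence of wells with medium and substrate only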
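Material: human STAT1-deficient U3A cells with stable STAT3-luciferase reporter / Probe or stimulus: IL-6 stimulus at 33 ng/mL final / Schedule: 1 h compound pre-exposure, 6 h IL-6 stimulation, 37 °C / Technique: luminescence / Read-out basis: percent of IL-6-only median luminescence / Control set: IL-6-only high control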
STAT1 act: activators of IFN-gamma induced STAT1 signaling. NIH 3T3 STAT1-luciferase reporter, luminescence; 100% = IFN-gamma alone, no compound. activation (% of control), % at 5.5 µM. 200,000 compounds, 2.6% hits. AID 932;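 active = activation above the screen-wide mean activation plus 3 SD, cut at about 130% in these data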;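 note: raw ratio to IFN-gamma control signal so 100% means no change and 0% no light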
STAT3 blocker: STAT3 signaling inhibition; U3A cells, IL-6 STAT3-luciferase reporter, luminescence; host cell line lacks STAT1; inhibition, % at 5.5 µM; 190,000 compounds, 0.89% hits;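 active = inhibition above the mean inhibition across all screened compounds plus 3 SD, cut at about 44% in these data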;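 note: 0% = DMSO only wells and 100% = 100 µM nifuroxazide control wells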
APP 5'UTR act: activates APP 5'UTR luciferase reporter; activation, % at 2 µM; 190,000 compounds, 1% hits; SH-SY5Y APP 5'UTR luciferase reporter, luminescence; zero percent = DMSO vehicle wells;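 active = activation above a set limit, based on mean plus 3 SD of controls, cut at about 140% in these data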
* marks the source's active call; other numbers are inactive results; nt = no result shown.

SMILES	NF-kB neuron act	STAT1 blocker	STAT3 activator	STAT1 act	STAT3 blocker	APP 5'UTR act
O=C(NCc1cccnc1)c1c(F)c(F)c(F)c(F)c1F	0.9	-5.8	103.1	109.2	-2.3	1.4
Cc1ccc(OCCNC(=O)Cc2ccc(F)cc2)cc1	nt	-0.6	95.8	100.9	10.8	2.6
O=C(Nc1nc2c(s1)CCCC2)c1cccnc1	4.05*	-39.9	97.4	139.0*	7.4	124.6
COc1ccc(NC2=NCC(Cc3ccc(Br)cc3)S2)cc1 (configuration not stated)	0.74	1.5	92.1	98.2	10.7	-12.8
CN(C)S(=O)(=O)N1CCCC(C(=O)c2ccc(-c3ccccc3)c(F)c2)C1 (configuration not stated)	0.8	3.2	97.4	95.2	9.9	13.9
Cc1ccc(OCCSc2nc(N)cc(N)n2)cc1	2.53	-43.4	100.7	137.5*	7.8	74.3
Cc1nonc1C(=O)N/N=C/c1cc2c(cc1Br)OCO2	1.54	-22.3	133.1*	118.9	-33.2	2.9
CCOC(=O)c1ccc2ncc(-c3ccccc3)nc2c1	4.21*	-54.5	89.6	148.2*	14.4	138.7*
CC(=O)Nc1cccc(-c2nnc(SCC(=O)n3c4c(c5ccccc53)CCCC4)n2C)c1	1.02	-4.5	102.2	104.1	-5.8	11.3
O=C(N/N=C/c1ccc(Br)s1)c1c[nH]c2ccccc12	1.22	-43.0	114.3	137.7*	-14.1	64.1
CSc1nnc2c(n1)[nH]c1c(C)cccc12	1.43	-20.1	76.2	118.3	31.2	17.0
CN(Cc1nc(-c2cccs2)no1)CC1COCCO1 (configuration not stated)	2.16	-28.1	102.2	123.4	2.7	44.8
COC(=O)C1=C(C)NC(C)=C(C(=O)OC)C1c1ccc(N(C)C)cc1	3.72*	11.8	95.1	89.3	15.3	-17.2
Cc1csc(SCC(=O)Nc2sc3c(c2C#N)CCC3)n1	1.52	-1.2	106.4	101.1	-3.3	-5.3
Cn1nc(CC(=O)NCc2ccc(F)cc2)c2ccccc2c1=O	0.88	15.4	78.0	86.0	31.7	4.1
CC(=O)N1CCCc2cc(S(=O)(=O)Nc3ccc4c(c3)OCO4)ccc21	1.02	nt	nt	nt	nt	nt
Cc1ccc(C(=O)N/N=C2\CCCc3ccccc32)c(C)c1	2.11	-33.5	104.9	128.8*	5.3	92.0
Cc1ccc(NC(=O)CCSc2ccccn2)cc1	3	-47.9	92.0	142.0*	12.2	80.8
CCOC(=O)c1ccc(NC(=O)CSc2nnc(CNc3ccc(C)cc3)n2C)cc1	1.14	-4.5	101.2	104.2	2.2	11.6
O=C(/C=C/c1ccccc1)Nc1cccc(C(=O)O)c1	5.06*	95.8*	9.8	10.6	107.0*	-64.3
O=C1N/C(=C/c2ccc(N3CCCC3)cc2)C(=O)N1c1ccccc1	1.63	-34.4	103.5	130.7*	-1.8	38.8
COc1ccc(NC(=O)c2cccs2)cc1	3.01	-40.4	101.5	140.0*	1.9	66.0
Nc1nc(Nc2ccc(Cl)cc2Cl)nc(C(F)(F)F)n1	1.9	-43.6	109.2	140.2*	-8.5	-0.5
CCOc1ccc(OCC(=O)Nc2ccc(OC)cc2[N+](=O)[O-])cc1	1.3	-7.4	88.4	107.0	14.4	-10.2
COc1ccc(-n2nc(N)c(C(N)=O)n2)cc1	1.7	-18.4	85.0	115.6	19.2	17.8
SMILES	NF-kB neuron act	STAT1 blocker	STAT3 activator	STAT1 act	STAT3 blocker	APP 5'UTR act
O=C(COc1ccccc1)n1nc(-c2ccc(Cl)cc2)nc1NCc1ccco1	1.78	-47.0	111.1	143.4*	-13.1	54.4
Cc1ccc2cc(CCNC(=O)c3cccs3)c(=O)[nH]c2c1	2.21	-42.8	99.7	138.9*	0.2	127.4
Nc1nc2ccc(C(=O)Nc3ccccc3)cc2s1	2.62	-52.0	156.1*	147.6*	-60.6	87.6
C=CCN1C(=O)N/C(=C/c2ccc(N3CCOCC3)o2)C1=O	0.44	25.1	84.3	78.2	17.5	-88.5
CN(C)C(=O)COc1ccc(Oc2ccccc2)cc1	1.38	-13.8	98.9	110.8	5.0	-9.9
Cc1ccc(NC(=O)c2cccs2)cc1	2.93	-33.8	100.8	131.1*	0.6	75.0
O=C(Nc1nc2ccccc2[nH]1)c1ccc(F)c(S(=O)(=O)N2CCOCC2)c1	1.93	-19.1	95.3	117.4	4.2	50.8
COc1cc(O)sc1C=Nc1ccc(Cl)cc1	2	-35.3	118.9	132.2*	-20.3	33.9
